Columns and labels:
[1] = Drug uptake in tumor of C57BL/6J mouse xenografted with mouse B16F0 cells at 3.7 MBq, iv after 7 days by gamma scintigraphic imaging analysis relative to control; format: ADME, organism-based, Neoplasm; settings: in vivo, 168 h
Summary of the method: (§1)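 Male C57BL/6J mice (6-8 weeks) bearing subcutaneous B16F0 tumours (3×10^5 cells in PBS, right flank, isoflurane anaesthesia); on day 14 after implant, [125I]-labelled tracer given i.v. via tail vein, 3.7 MBq/mouse, in physiological serum (some tracers in 5% ethanol/physiological serum); 3-8 animals per compound. Under i.p. ketamine (100 mg/kg)–xylazine (10 mg/kg), 10 min planar scintigrams acquired in prone position, 15% window on 35 keV peak.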

[2] = Drug uptake in tumor of C57BL/6J mouse xenografted with mouse B16F0 cells at 3.7 MBq, iv after 72 hrs by gamma scintigraphic imaging analysis relative to control; format: ADME, organism-based, Neoplasm; settings: in vivo; summary of the method: as §1
[3] = Drug uptake in tumor of C57BL/6J mouse xenografted with mouse B16F0 cells at 3.7 MBq, iv after 5 days by gamma scintigraphic imaging analysis relative to control; format: ADME, organism-based, Neoplasm; settings: in vivo, 120 h; summary of the method: as §1
[4] = Drug uptake in tumor of C57BL/6J mouse xenografted with mouse B16F0 cells at 3.7 MBq, iv after 10 days by gamma scintigraphic imaging analysis relative to control; format: ADME, organism-based, Neoplasm; settings: in vivo, 240 h; summary of the method: as §1
[5] = Drug uptake in tumor of C57BL/6J mouse xenografted with mouse B16F0 cells at 3.7 MBq, iv after 1 hr by gamma scintigraphic imaging analysis relative to control; format: ADME, organism-based, Neoplasm; settings: in vivo; summary of the method: as §1
[6] = Drug uptake in tumor of C57BL/6J mouse xenografted with mouse B16F0 cells at 3.7 MBq, iv after 24 hrs by gamma scintigraphic imaging analysis relative to control; format: ADME, organism-based, Neoplasm; settings: in vivo; summary of the method: as §1
[7] = Drug uptake in tumor of C57BL/6J mouse xenografted with mouse B16F0 cells at 3.7 MBq, iv after 14 days by gamma scintigraphic imaging analysis relative to control; format: ADME, organism-based, Neoplasm; settings: in vivo, 336 h; summary of the method: as §1
[8] = Drug uptake in tumor of C57BL/6J mouse xenografted with mouse B16F0 cells at 3.7 MBq, iv after 6 hrs by gamma scintigraphic imaging analysis relative to control; format: ADME, organism-based, Neoplasm; settings: in vivo; summary of the method: as §1
[9] = Ratio of drug uptake in tumor to muscle in C57BL/6J mouse xenografted with mouse B16F0 cells at 3.7 MBq, iv after 1 hr; settings: in vivo
[10] = Drug uptake in tumor of C57BL/6J mouse xenografted with mouse B16F0 cells at 3.7 MBq, iv after 3 hrs by gamma scintigraphic imaging analysis relative to control; format: ADME, organism-based, Neoplasm; settings: in vivo; summary of the method: as §1
Mus musculus = experiment: Toxicity against C57BL/6J mouse xenografted with mouse B16F0 cells assessed as mortality at 3.7 MBq, iv after 2 days; format: organism-based; settings: in vivo, 48 h
Summary of the method: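 Male C57BL/6J mice (6-8 weeks) were inoculated s.c. on the right flank with 3×10^5 B16F0 cells in 0.1 mL PBS under 2% isoflurane. On day 14 after implant they received the [125I]-labelled tracer i.v. via the tail vein at 3.7 MBq/mouse, in physiological serum (5% ethanol in physiological serum for non-salt forms), with 3–8 animals per compound. Survival was recorded 2 days post-injection.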

Compound | Drug uptake [1] | Drug uptake [2] | Drug uptake [3] | Drug uptake [4] | Drug uptake [5] | Drug uptake [6] | Drug uptake [7] | Drug uptake [8] | Ratio [9] | Drug uptake [10] | Activity (Mus musculus)
CCN(CCNC(=O)c1cnc2cc([125I])ccc2n1)CCOCCOCCOCCF.Cl | 2.7 % ID/g | 8.6 % ID/g | 5.8 % ID/g | 1.3 % ID/g | 11.7 % ID/g | 12.4 % ID/g | 0.6 % ID/g | 12.1 % ID/g | 5.76 | 12.1 % ID/g | 
CCN(CCNC(=O)c1cnc2cc([125I])ccc2n1)CCOCCOCCOCCOCCOCCOCCOCCF | 1.5 % ID/g | 3.8 % ID/g | 2.7 % ID/g | 0.8 % ID/g | 6.8 % ID/g | 6.8 % ID/g | 0.3 % ID/g | 7.2 % ID/g |  | 7.8 % ID/g | 
CCN(CCCF)CCNC(=O)c1cnc2cc([125I])ccc2n1 | 3 % ID/g | 8.5 % ID/g | 5.4 % ID/g | 1.4 % ID/g | 10 % ID/g | 11.4 % ID/g | 0.8 % ID/g | 15.3 % ID/g |  | 13.5 % ID/g | 
CCN(CCF)CCNC(=O)c1cnc2cc([125I])ccc2n1.Cl |  | 20 % ID/g | 8.4 % ID/g | 1.6 % ID/g | 21.4 % ID/g | 24.8 % ID/g | 0.6 % ID/g | 25 % ID/g |  | 22.5 % ID/g | Toxic
CCN(CC#CCF)CCNC(=O)c1cnc2cc([125I])ccc2n1.Cl | 8 % ID/g | 14.9 % ID/g | 11.6 % ID/g | 4.2 % ID/g | 12.3 % ID/g | 23.5 % ID/g | 2.2 % ID/g | 23.3 % ID/g | 5.76 | 18.3 % ID/g | 
CCN(C/C=C/CF)CCNC(=O)c1cnc2cc([125I])ccc2n1.Cl | 3.3 % ID/g | 10 % ID/g | 5.6 % ID/g | 1.9 % ID/g | 10.8 % ID/g | 15 % ID/g | 1.3 % ID/g | 13.9 % ID/g | 5.76 | 12.3 % ID/g | 
CCN(CCNC(=O)c1cnc2cc([125I])ccc2n1)Cc1cn(CCF)nn1.Cl | 5.3 % ID/g | 11 % ID/g | 8.6 % ID/g | 3.7 % ID/g | 13 % ID/g | 15.6 % ID/g | 1.8 % ID/g | 15.9 % ID/g | 5.76 | 14.5 % ID/g | 
